Bioassay records (PubChem BioAssay)
Rows were chosen to be rich in hits. Some 3.8% of all compounds tested hit in one or more screens of this group.
KCNK3 inh – human KCNK3 channel inhibition, primary screen. B-score at 10 µM. O14649. 0.84% of 340,000 active. CHO-KCNK3 thallium flux, FluxOR fluorescence; hits give low values;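 active means B-score under library mean minus 4 SD, starting fluorescence ratio at most library mean plus 5 SD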;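 further: more negative B-score means stronger inhibition of thallium flux through KCNK3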
KCNQ1 act – human KCNQ1 channel potentiation or activation. P51787. CHO-K1 KCNQ1, thallium flux FluxOR fluorescence; hits give high values. B-score at 10 µM. 0.35% of 310,000 active. AID 2648;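 active means fluorescence ratio B-score, a plate-corrected score, at least three library SD, with initial intensity B-score within 5 SD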
Target sequence (P51787 whole entry, looked up): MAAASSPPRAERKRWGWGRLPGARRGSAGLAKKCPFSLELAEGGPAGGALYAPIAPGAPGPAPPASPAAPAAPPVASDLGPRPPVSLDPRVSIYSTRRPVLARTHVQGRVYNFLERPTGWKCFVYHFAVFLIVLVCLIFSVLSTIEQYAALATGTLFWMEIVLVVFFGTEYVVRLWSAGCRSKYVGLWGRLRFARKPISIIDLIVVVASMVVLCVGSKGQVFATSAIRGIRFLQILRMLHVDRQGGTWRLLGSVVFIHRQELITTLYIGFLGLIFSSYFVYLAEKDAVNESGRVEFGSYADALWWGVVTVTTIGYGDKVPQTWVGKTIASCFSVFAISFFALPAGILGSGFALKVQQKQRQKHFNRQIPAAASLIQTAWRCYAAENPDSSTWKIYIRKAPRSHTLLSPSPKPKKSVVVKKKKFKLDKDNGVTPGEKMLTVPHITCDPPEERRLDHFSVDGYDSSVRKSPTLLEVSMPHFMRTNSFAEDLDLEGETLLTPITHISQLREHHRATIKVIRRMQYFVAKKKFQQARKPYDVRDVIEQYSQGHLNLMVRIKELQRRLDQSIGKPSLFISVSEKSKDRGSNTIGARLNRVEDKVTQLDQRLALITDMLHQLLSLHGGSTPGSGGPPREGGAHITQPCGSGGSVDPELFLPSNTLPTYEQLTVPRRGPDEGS
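Assay system: CHO-K1 cells stably expressing KCNQ1. Medium: assay buffer for compound exposure, DMSO matched across wells. Timing: 37 °C overnight plating, 90-min dark dye load, 20-min compound pretreatment. Signal: kinetic FluxOR fluorescence, 10 s baseline plus 110 s post-stimulus.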
Kir21 block – blocks the mouse Kir2.1 inward-rectifier potassium channel | P35561 | HEK293-Kir2.1, FluxOR thallium flux fluorescence; hits give low values | 0.85% of 310,000 active | AID 1672 | B-score at 10 µM;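 active means fluorescence ratio B-score at or below minus 3 SD of library scores, with starting-brightness B-score within 2 SD, cut at about -4.2 in these data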;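 further: channel flux triggered by added potassium and thallium sulfate stimulus; B-score of peak minus minimum fluorescence over baseline after thallium stimulus; more negative B-score means stronger Kir2.1 block with less thallium influx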
hERG protect – hERG (human) protection from proarrhythmic block; AID 1511; CHO-hERG, FluxOR thallium flux, dofetilide IC70 present; Q12809; activation (rescue from dofetilide block), less the hit threshold, % at 10 µM; 0.51% of 310,000 active;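 active means activation above the mean of controls blocked by dofetilide plus 5 SD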;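 further: thallium influx through hERG after potassium depolarization seen as dye fluorescence rise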
KCNK9 block – blocks the human KCNK9 two-pore domain potassium channel; HEK293 KCNK9, FluxOR thallium flux fluorescence; hits give low values; AID 488922; Q9NPC2; 1.2% of 310,000 active; B-score at 10 µM;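 active means ratio B-score over 3 SD below the library mean, with starting fluorescence within 5 SD of its mean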;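 further: negative B-score means less thallium flux so channel inhibition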
KCNQ1 inh – blocks the human KCNQ1 potassium channel. B-score at 10 µM. 1.3% of 310,000 active. P51787. AID 2642. CHO-K1 KCNQ1, FluxOR thallium flux fluorescence; hits give high values;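 active means compounds whose thallium flux B-score, printed positive for inhibition, exceeds three library SD while starting fluorescence stays within three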;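 further: channel opened by potassium depolarization with thallium stimulus after 20 min compound exposure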
KCNK9 block conf – confirmation of human KCNK9 potassium channel inhibitors. shares compounds with KCNK9 block. HEK293 KCNK9 cells, FluxOR thallium flux fluorescence. inhibition, % at 10 µM. 43% of 4,900 active;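 active means thallium signal inhibited by more than 5 SD of the compound-free buffer control wells, on both duplicate plates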;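 further: 0% = assay buffer control wells without compound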
Kir21 sel – selectivity of KCNK9 modulators against mouse Kir2.1. shares compounds with KCNK9 block. Kir2.1 cells, FluxOR thallium flux fluorescence. inhibition, % at 10 µM. 4% of 4,900 active. AID 492993;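 active means thallium signal drop more than 5 SD beyond the mean of the no-compound control wells, seen in both duplicate plates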;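 further: signal is fluorescence rise after thallium addition divided by baseline fluorescence; plate controls were assay buffer only for no effect and full block by chlorpromazine control for full effect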
KCNK9 uninduced – second check of KCNK9 modulator effects in non-induced HEK293 cells. FluxOR thallium flux. 40% of 4,900 active. shares compounds with KCNK9 block. inhibition, % at 10 µM. AID 492997;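 active means thallium signal drop beyond 5 SD of the untreated control mean, on both duplicate plates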;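 further: plate controls were buffer only IC0 wells for no effect and SID17386958 at its maximal inhibitory level for full effect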
Numbers without * were called inactive; i = inactive; . = no result given.

SMILES	KCNK3 inh	KCNQ1 act	Kir21 block	hERG protect	KCNK9 block	KCNQ1 inh	KCNK9 block conf	Kir21 sel	KCNK9 uninduced
CN(c1ccc(OC(=O)CN2C(=O)NC3(CCCC3)C2=O)cc1)S(=O)(=O)c1ccccc1	i	i	-0.11	-8.6	i	i	.	.	.
Cc1ccc(CSCC(=O)Nc2ccccc2C(=O)O)cc1	i	i	1.28	-4.9	i	i	.	.	.
CC(/C=C1\SC(=S)N(NC(=O)c2ccccc2C)C1=O)=C\c1ccccc1	i	i	0.54	-9.0	i	i	.	.	.
CN(C)C(CNC(=O)C1CCN(S(=O)(=O)c2ccccc2C(F)(F)F)CC1)Cc1ccccc1 (centres undefined)	i	.	.	.	.	.	.	.	.
COc1ccc(-n2nc([N+](=O)[O-])c(=NCCc3cccc(C)c3)n2O)cc1	i	i	0.48	-7.3	i	i	.	.	.
CCCCCN=C(N)N/N=C/c1c[nH]c2ccc(OC)cc12	i	i	-9.38	-30.5	-11.1*	7*	66.0%*	64.0%*	i
CCN(CC)c1ccc(/C=N/N2CCN(Cc3cccc4ccccc34)CC2)c(O)c1	i	i	-0.61	-8.3	i	i	i	i	i
Cc1nc(N)nc(N)c1-c1ccc(Cl)c(Cl)c1	i	.	.	.	.	.	.	.	.
C/C(N)=C(/C#N)C(=O)COC(=O)CNS(=O)(=O)c1c(F)cccc1F	i	i	2.42	-13.5	i	i	.	.	.
O=C(O)Cc1sc(N/N=C\c2ccncc2)nc1-c1ccccc1	i	i	0.14	-6.2	-10.8*	i	25.0%*	i	i
Cc1csc(CNC(=O)C2CCC(=O)N(CCc3cccc(F)c3)C2)n1 (centres undefined)	i	i	-0.14	-8.5	i	i	.	.	.
CC(C1CC2CCC1C2)n1c(-c2ccco2)n[nH]c1=S (centres undefined)	i	i	-5.52*	-3.8	-14.7*	i	62.5%*	i	i
S=c1[nH]c2ccc(Cl)cc2[nH]1	i	i	1.16	-9.2	i	i	.	.	.
Cc1cccc(-c2noc(CN(C(=O)CCc3ccccc3)C(C)C)n2)c1	i	i	3.03	-6.4	i	i	i	i	25.5%*
Cc1ccc(NC(=O)c2cc(-c3ccccc3)nn2-c2ccccc2)cc1	i	i	-1.02	-0.9	i	i	i	i	i
Cc1cc([N+](=O)[O-])cnc1Sc1nccn1C	i	i	-0.7	-3.9	i	i	.	.	.
Clc1ccc(Cn2c(-c3cccnc3Cl)nc3ccccc32)c(Cl)c1	i	i	0.78	-17.0	i	i	.	.	.
O=C1OC(=O)c2cc([N+](=O)[O-])ccc21	i	.	.	.	.	.	.	.	.
CN1c2ccccc2-c2nc3ccccc3n2C1c1ccncc1 (centres undefined)	i	i	0.03	-7.0	i	i	.	.	.
COC(=O)[C@@]1(Cc2ccccc2)[C@H]2C(=O)N(C)C(=O)[C@H]2[C@H]2CN=C(SC)N21	i	.	.	.	.	.	.	.	.
Cc1c(NC(=O)C(C)OC(=O)c2ccc(Br)o2)c(=O)n(-c2ccccc2)n1C (centres undefined)	i	i	0.43	-7.8	i	i	.	.	.
O=C1OC(OC2CCCCC2)(c2ccccc2)c2ccccc21 (centres undefined)	i	i	0.58	-7.4	-17.6*	i	76.0%*	i	60.0%*
CCN1C(=O)[C@@H]2Cc3c([nH]c4ccccc34)C(c3ccc(OC)cc3)N2C1=S (some centres undefined)	i	i	0.99	-14.4	i	i	.	.	.
O=[N+]([O-])c1c(NCCO)cc(N2CCCCCC2)c2nonc12	i	i	0.19	-5.7	i	i	.	.	.
CCC(CC)C(=O)Oc1c(Sc2ccccc2[N+](=O)[O-])c(C)nn1C(C)(C)C	i	i	0.3	-11.8	-11.7*	i	52.5%*	i	33.0%*
SMILES	KCNK3 inh	KCNQ1 act	Kir21 block	hERG protect	KCNK9 block	KCNQ1 inh	KCNK9 block conf	Kir21 sel	KCNK9 uninduced
Cc1ccc(CN(C)C(=O)c2cc(COc3cccc(C(F)(F)F)c3)on2)o1	i	i	-4.56*	-12.8	i	i	i	i	32.5%*
COc1ccc(N2CCN(C(=O)CSc3ncnc4scc(-c5ccc(C)cc5)c34)CC2)cc1	i	i	-0.27	-10.6	i	i	i	i	i
CN1C[C@@H]2[C@@H]3C(=O)N(Cc4ccccc4)C(=O)[C@@H]3[C@](C)(C1=O)N2C(=O)c1ccccc1	i	.	.	.	.	.	.	.	.
Cc1cc(NC(=O)Cn2nc(-c3cccs3)ccc2=O)cc(C)c1Br	i	i	-0.4	-1.8	-8.28*	i	36.5%*	i	26.0%*
CCOC(=O)Cn1c(=N)n(CCOc2cccc(C)c2)c2ccccc21	i	.	.	.	.	.	.	.	.
O=C(Oc1ccccc1)c1ccccc1OS(=O)(=O)c1ccccc1	i	i	2.04	0.3	-9.48*	i	44.0%*	i	34.5%*
COc1ccc(C2CC(=O)N3CN(c4ccc(C)c(Cl)c4)CSC3=C2C#N)cc1 (centres undefined)	i	i	0.13	-9.2	i	i	i	i	i
Cc1ccc([N+](=O)[O-])c(OCCN2CCNCC2)c1	i	i	1.54	-2.2	i	i	i	i	i
O=C(NCC(c1ccco1)N1CCCCC1)c1cccnc1 (centres undefined)	i	.	.	.	.	.	.	.	.
Cc1ccc([N+](=O)[O-])cc1NC(=O)CN(C(=O)c1ccccc1Cl)C1CCCCC1	i	i	0.17	-6.5	-9.56*	i	50.0%*	i	i
Cc1cc(C)c(S(=O)(=O)c2c(C)cccc2C)c(OCC(C)C)n1	i	i	1.73	-15.5	-9.89*	i	59.0%*	i	42.5%*
Cc1ccc(C)c(OCc2cc(C(=O)N3CC[C@@H]4CCCC[C@H]4C3)no2)c1	i	i	0	-12.6	i	i	i	i	23.5%*
Cc1sc2nc3c(C(=O)N4CCCC4)cc(C(=O)c4ccccc4O)cn3c(=O)c2c1C	i	i	0.45	-10.5	i	i	.	.	.
COc1cccc(NC(=O)CSc2nc(O)c(C)c(=O)n2-c2ccc(C)cc2)c1	i	i	-0.51	-2.3	i	i	.	.	.
Cc1ccc(-c2nc3ccccc3o2)cc1NC(=O)Cc1cccs1	i	i	2.03	-6.3	i	i	.	.	.
